Data as given in ChEMBL document CHEMBL3351809, “New potent antibacterials against Gram-positive multiresistant pathogens: effects of side chain modification and chirality in linezolid-like 1,2,4-oxadiazoles” (Bioorg Med Chem, 2014).
In brackets after ≈: the same amount, converted by molar mass.

Legend:
[1] = tested on: Staphylococcus aureus; assay: Antibacterial activity against Staphylococcus aureus ATCC 29213 by broth microdilution method; assay type: functional
[2] = Antibacterial activity against Staphylococcus aureus Mu50 ATCC 700699 by broth microdilution method; assay type: functional, Staphylococcus aureus subsp. aureus Mu50
[3] = tested on: Staphylococcus aureus; assay: Antibacterial activity against methicillin-resistant Staphylococcus aureus MRSA M923 by broth microdilution method; assay type: functional
[4] = tested on: Staphylococcus aureus; assay: Antibacterial activity against methicillin-resistant Staphylococcus aureus MRSA 433 by broth microdilution method; assay type: functional
[5] = tested on: Staphylococcus aureus; assay: Antibacterial activity against methicillin-resistant Staphylococcus aureus MRSA F511 by broth microdilution method; assay type: functional
[6] = tested on: HepG2; assay: Cytotoxicity against human HepG2 cells at 50 to 100 ug/ml after 48 hrs by presto-blue staining-based assay; assay type: cell-based; details: hepg2, 48 h
Method in brief: (§1)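 HepG2 cells were grown in DMEM with 10% heat-inactivated FBS, 2 mM L-glutamine and penicillin/streptomycin. They were seeded at 40,000 cells/cm² on collagen-coated wells and treated two days later with enantiomers at 25–100 µg/ml (in DMSO) for 48 h. PrestoBlue resazurin was read after 1 h at 37 °C as absorbance at 570 nm against 600 nm. Data are mean ± SEM of 3 experiments in triplicate; Student's t test.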

[7] = tested on: Staphylococcus aureus; assay: Antibacterial activity against linezolid-sensitive methicillin-resistant Staphylococcus aureus by broth microdilution method; assay type: functional
[8] = tested on: HepG2; assay: Cytotoxicity against human HepG2 cells at 25 ug/ml after 48 hrs by presto-blue staining-based assay; assay type: cell-based; details: hepg2, 48 h; method in brief: as §1
[9] = tested on: Staphylococcus epidermidis; assay: Antibacterial activity against linezolid-resistant methicillin-resistant Staphylococcus epidermidis by broth microdilution method; assay type: functional
[10] = tested on: HepG2; assay: Cytotoxicity against human HepG2 cells at 25 to 100 ug/ml after 48 hrs by presto-blue staining-based assay; assay type: cell-based; details: hepg2, 48 h; method in brief: as §1
[11] = tested on: HepG2; assay: Cytotoxicity against human HepG2 cells at 100 ug/ml after 48 hrs by presto-blue staining-based assay; assay type: cell-based; details: hepg2, 48 h; method in brief: as §1

Compound	MIC [1] [µg/mL]	MIC [2] [µg/mL]	MIC [3] [µg/mL]	MIC [4] [µg/mL]	MIC [5] [µg/mL]	Activity [6]	MIC [7] [µg/mL]	Activity [8]	MIC [9] [µg/mL]	Activity [10]	Activity [11] [%]
C=C1CN(c2ccc(-c3nc(C)no3)cc2)C(=O)O1	> 50	> 50	> 50	> 50	> 50						
C=C1CN(c2ccc(-c3nc(C)no3)c(F)c2)C(=O)O1	> 50	> 50	> 50	> 50	> 50						
CNC(=S)NC[C@H]1CN(c2ccc(-c3nc(C)no3)cc2)C(=O)O1						Non-toxic	0.5 (≈ 1.44 µM)	Toxic	8 (≈ 23 µM)		
CNC(=S)NC[C@H]1CN(c2ccc(-c3nc(C)no3)c(F)c2)C(=O)O1										Toxic	
CNC(=S)NC[C@@H]1CN(c2ccc(-c3nc(C)no3)c(F)c2)C(=O)O1										Toxic	
Cc1noc(-c2ccc(N3CC(CN=C=S)OC3=O)cc2)n1 (racemic)	> 50	> 50	> 50	> 50	50 (≈ 158 µM)						
Cc1noc(-c2ccc(N3CC(CN=C=S)OC3=O)cc2F)n1 (racemic)	> 50	> 50	> 50	> 50	> 50						
Cc1noc(-c2ccc(N3CC(CNC(N)=S)OC3=O)cc2)n1 (racemic)	> 50	> 50	> 50	> 50	50 (≈ 150 µM)						
Cc1noc(-c2ccc(N3CC(CNC(N)=S)OC3=O)cc2F)n1 (racemic)	> 50	> 50	> 50	> 50	> 50						
CNC(=S)NCC1CN(c2ccc(-c3nc(C)no3)c(F)c2)C(=O)O1 (racemic)	6.25 (≈ 17.1 µM)	1.6 (≈ 4.38 µM)	6.25 (≈ 17.1 µM)	3.12 (≈ 8.55 µM)	6.25 (≈ 17.1 µM)						
CNC(=S)NCC1CN(c2ccc(-c3nc(C)no3)cc2)C(=O)O1 (racemic)	6.25 (≈ 18 µM)	1.6 (≈ 4.61 µM)	6.25 (≈ 18 µM)	3.12 (≈ 9 µM)	6.25 (≈ 18 µM)						
Cc1noc(-c2ccc(N3CC(Cn4ccnn4)OC3=O)cc2)n1 (racemic)	25 (≈ 76.6 µM)	3.12 (≈ 9.58 µM)	25 (≈ 76.6 µM)	12.5 (≈ 38.3 µM)	12.5 (≈ 38.3 µM)						
Cc1noc(-c2ccc(N3CC(Cn4ccnn4)OC3=O)cc2F)n1 (racemic)	25 (≈ 72.6 µM)	1.6 (≈ 4.65 µM)	25 (≈ 72.6 µM)	6.25 (≈ 18.2 µM)	12.5 (≈ 36.3 µM)						
CC(=O)NC[C@H]1CN(c2ccc(N3CCOCC3)c(F)c2)C(=O)O1 [LINEZOLID]			3.12 (≈ 9.26 µM)		3.12 (≈ 9.26 µM)						20
